Screens (PubChem BioAssay)
This is a sample that favours compounds with a hit; in the whole collection about 11% have one here.
D1 mod – allosterically modulates the human D1 dopamine receptor; P21728; HEK293 D1, CRE-luciferase, dopamine EC30 potentiation; actives deviate in either direction; B-score at 10 µM; 58,000 compounds, 5.9% hits;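 active means luminescence count or its row- and column-corrected plate score outside the 99.7% band of the plate's sample wells, on either side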
S1P3 ag – agonists of human S1P3 receptor | S1P3 NFAT-BLA reporter cells, agonism, FRET ratio; relative to 1 µM S1P, basal subtracted | activation, % at 4.5 µM | 60,000 compounds, 0.1% hits;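 active means activation above the screen-wide mean plus 3 SD, cut at about 4.5% in these data, passing the limit was not always enough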
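Assay system: stable CHO line with human S1P3, Gα16, NFAT-BLA reporter; Detection: FRET β-lactamase substrate fluorescence, excitation 405 nm, 460/535 nm emission ratio, background-subtracted; Read-out: percent activation versus median 1 µM S1P response, basal-subtracted, per plate; Incubation: cells plated overnight, compound 4 h 37 °C, substrate 2 h RT.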
M1 antagonist – antagonists of rat M1 muscarinic receptor. AID 628. 64,000 compounds, 3.4% hits. CHO-M1 cells, Fluo-4 calcium, ACh EC80 antagonist mode; hits give low values. B-score at 10 µM;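 active means calcium fluorescence response, raw or row-and-column corrected B-score, differing from the plate sample mean either way at a set confidence level, mostly lower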
TNAP act mid DEA – activates human TNAP at intermediate phosphate acceptor concentration; activation factor at 20 µM; purified TNAP, CDP-star luminescence, 100 mM DEA, 30 min; hits give high values; scale: 0 levamisole-inhibited, 1 vehicle-only enzyme; 64,000 tested, under 10 active;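 active means activation factor of at least 2 at 20 µM, relative to controls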
Target sequence (P05186 whole entry, looked up): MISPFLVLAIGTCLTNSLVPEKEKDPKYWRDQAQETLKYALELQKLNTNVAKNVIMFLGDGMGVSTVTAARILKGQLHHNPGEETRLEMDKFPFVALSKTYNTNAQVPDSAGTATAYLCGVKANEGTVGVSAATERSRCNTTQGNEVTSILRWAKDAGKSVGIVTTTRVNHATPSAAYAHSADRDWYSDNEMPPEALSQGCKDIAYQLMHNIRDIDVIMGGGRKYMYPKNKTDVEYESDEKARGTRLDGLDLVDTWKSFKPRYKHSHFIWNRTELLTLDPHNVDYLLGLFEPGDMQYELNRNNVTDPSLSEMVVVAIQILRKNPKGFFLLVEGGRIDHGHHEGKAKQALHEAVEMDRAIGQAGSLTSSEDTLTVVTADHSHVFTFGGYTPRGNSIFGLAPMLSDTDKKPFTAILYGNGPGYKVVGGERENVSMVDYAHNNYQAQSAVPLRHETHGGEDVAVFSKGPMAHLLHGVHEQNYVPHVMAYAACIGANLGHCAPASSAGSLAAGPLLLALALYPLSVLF
M1 ag – M1 muscarinic receptor agonism. CHO-M1 cells, Fluo-4 calcium fluorescence, agonist mode; hits give high values. B-score at 10 µM. 64,000 compounds, 3% hits;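 active means fluorescence rise, raw or as B-score row- and column-corrected plate score, outside the 99.7% band of its plate's samples, either direction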
S1P1 ag-PAM – activates or potentiates agonism at human S1P1 receptor. P21453. S1P1 CRE-bla cells, forskolin, beta-lactamase FRET, potentiator mode; S1P1 agonist co-added at EC20, 2 nM; 100% = saturating reference agonist, 0% = basal. activation, % at 9.5 µM. 56,000 compounds, 0.57% hits;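 active means activation above a cutoff set at the mean activation of all tested compounds plus 3 SD, cut at about 54% in these data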;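 further: forskolin at 4 µM as EC80 and the EC20 agonist is SEW2871; 100% = SEW2871 at its EC100 plus forskolin at EC80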
M1 antag confirm – M1 muscarinic receptor (rat) antagonism, confirmed. shares compounds with M1 antagonist. CHO-M1 cells, Fluo-4 calcium, ACh EC80 antagonism; hits give low values. calcium response (max-min fluorescence) at 10 µM. 1,700 compounds, 43% hits;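 active means calcium response below the same-plate mean of wells given acetylcholine alone at its 80%-effect dose, minus 3 SD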;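 further: raw fluorescence intensity difference in arbitrary instrument units and not normalized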
mGluR4 antag – acts on human mGluR4 in M1 antagonist selectivity test; shares compounds with M1 antagonist; CHO-mGluR4 calcium flux, Fluo-4 fluorescence, glutamate EC80; hits give low values; fluorescence response (max-min) at 10 µM; 1,700 compounds, 0.9% hits; AID 678;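 active means fluorescence response below the plate's average for near-maximal glutamate wells, less 3 SD of those wells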;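 further: raw unnormalized fluorescence span taken in the window right after glutamate addition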
An asterisk follows results filed as active.

What do the screens show for `CCCCn1c(C(C)NC(=O)c2cccs2)nc2ccccc21` (stereo not given)?
D1 mod: -0.19; M1 antagonist: -2.6*; TNAP act mid DEA: 0.9; M1 ag: 0.29; M1 antag confirm: 610; mGluR4 antag: 161

What do the screens show for `CCCCCn1c(=NC(C)=O)c(C#N)cc2c(=O)n3ccccc3nc21`?
D1 mod: 1.3; S1P3 ag: 1; M1 antagonist: -0.19; TNAP act mid DEA: 0.9; M1 ag: 1.3; S1P1 ag-PAM: -28

What do the screens show for `N#CCCn1ncn(-c2ccccc2)c1=S`?
D1 mod: 1.2; S1P3 ag: -1; M1 antagonist: 0.51; TNAP act mid DEA: 0.9; M1 ag: 0.23; S1P1 ag-PAM: -7

How did CCN(C(=O)Cc1c(C(=O)O)[nH]c2ccccc12)c1cc(OC)ccc1OC do in these assays?
D1 mod: -0.025; M1 antagonist: -2.2*; TNAP act mid DEA: 0.9; M1 ag: -0.64; M1 antag confirm: 448; mGluR4 antag: 207

What do the screens show for `Cn1c(CCN2CCCCC2)nc2cc(NC(=O)C3CCCCC3)ccc21`?
D1 mod: -1.4; S1P3 ag: 0; M1 antagonist: -3.8*; TNAP act mid DEA: 1; M1 ag: -0.23; S1P1 ag-PAM: -7; M1 antag confirm: 408*; mGluR4 antag: 198

How did CC(C)(C)n1nnnc1C(c1cccs1)N(Cc1ccccc1)Cc1cccnc1 (stereo not given) do in these assays?
D1 mod: -0.33; S1P3 ag: 0; M1 antagonist: -4.7*; TNAP act mid DEA: 0.8; M1 ag: -0.23; S1P1 ag-PAM: 9; M1 antag confirm: 377*; mGluR4 antag: 236

Results for Cn1c(=O)cc(SCC(=O)N2CCN(C3CCCCC3)CC2)c2ccccc21 ?
D1 mod: -0.52; S1P3 ag: -1; M1 antagonist: -2.8*; TNAP act mid DEA: 0.9; M1 ag: 1.2; S1P1 ag-PAM: -9; M1 antag confirm: 249*; mGluR4 antag: 222

Results for CCC1=NC(c2ccccc2OC)N(O)C1(C)C (stereo not given) ?
D1 mod: -0.23; S1P3 ag: -1; M1 antagonist: -15*; TNAP act mid DEA: 0.9; M1 ag: 0.11; S1P1 ag-PAM: -35; M1 antag confirm: 257*; mGluR4 antag: 189

Results for CC(C)(C)C(=O)/C(C#N)=c1\s/c(=C\c2ccncc2)c(=O)n1CCCN1CCOCC1 ?
D1 mod: -0.46; S1P3 ag: 0; M1 antagonist: 1.1; TNAP act mid DEA: 0.9; M1 ag: 0.29; S1P1 ag-PAM: 4

Results for CC1(C)Cc2c(c(N3CCOCC3)nc3sc(C#N)c(N)c23)CS1 ?
D1 mod: 1.7; S1P3 ag: -2; M1 antagonist: 0.17; TNAP act mid DEA: 0.9; M1 ag: 0.24; S1P1 ag-PAM: 0

How did CCCCOc1ccccc1NC(=O)CC1SC(=NCC)N(CC)C1=O (stereo not given) do in these assays?
S1P3 ag: -1; M1 antagonist: -2.8*; TNAP act mid DEA: 1; M1 ag: 1.5; S1P1 ag-PAM: 5; M1 antag confirm: 575; mGluR4 antag: 232

Results for CC(C)OC(=O)c1c(F)c(F)c(N2CCOCC2)c(F)c1F ?
D1 mod: -0.097; S1P3 ag: -2; M1 antagonist: 0.012; TNAP act mid DEA: 1; M1 ag: -0.53; S1P1 ag-PAM: -15

Results for Cc1noc(C)c1S(=O)(=O)N1CCCC(C(=O)N2CCc3ccccc3C2)C1 (stereo not given) ?
D1 mod: 0.17; S1P3 ag: -1; M1 antagonist: -0.36; TNAP act mid DEA: 1; M1 ag: -1.4; S1P1 ag-PAM: -13

How did O=C(c1c(F)c(F)c(F)c(F)c1F)N1CCN(c2cccc(C(F)(F)F)c2)CC1 do in these assays?
D1 mod: 1.8; S1P3 ag: -1; M1 antagonist: -1.4; TNAP act mid DEA: 1; M1 ag: 0.0063; S1P1 ag-PAM: -12

Results for O=c1[nH]c(=O)n(CCO)c2nnn(Cc3ccccc3)c12 ?
S1P3 ag: 0; M1 antagonist: -3.3*; TNAP act mid DEA: 0.9; M1 ag: -1.3; S1P1 ag-PAM: -14; M1 antag confirm: 579; mGluR4 antag: 244

How did O=C(NCCN1CCOCC1)c1ccc2c(c1)N(Cc1ccccc1)C(=O)CS2 do in these assays?
D1 mod: -0.88; M1 antagonist: -3*; TNAP act mid DEA: 1; M1 ag: -0.33; M1 antag confirm: 344*; mGluR4 antag: 230

Results for Cc1cc(C(=O)CSc2nnc(-c3ccccc3)n2Cc2ccc3c(c2)OCO3)c(C)n1C ?
D1 mod: -0.018; S1P3 ag: 0; M1 antagonist: 0.19; TNAP act mid DEA: 0.9; M1 ag: -0.085; S1P1 ag-PAM: 7

How did Cn1c(-c2ccc(F)cc2)cnc1SCC(=O)N1CCCCC1 do in these assays?
D1 mod: -4.3*; S1P3 ag: 0; M1 antagonist: -2.2*; TNAP act mid DEA: 0.9; M1 ag: 0.0046; S1P1 ag-PAM: 8; M1 antag confirm: 430; mGluR4 antag: 222

Results for COC(=O)c1cc(NC(=O)C2COc3ccccc3O2)cc(C(=O)OC)c1 (stereo not given) ?
D1 mod: 1.9; S1P3 ag: 0; M1 antagonist: -13*; TNAP act mid DEA: 0.8; M1 ag: 0.27; S1P1 ag-PAM: 17; M1 antag confirm: 668; mGluR4 antag: 216

Results for COC(=O)c1ccccc1NC(=O)C1CCCN(S(=O)(=O)c2ccccc2)C1 (stereo not given) ?
D1 mod: -0.13; S1P3 ag: 0; M1 antagonist: -0.092; TNAP act mid DEA: 0.8; M1 ag: 0.99

How did O=C(NCc1cccs1)C1CCCN(c2nc3ccccc3o2)C1 (stereo not given) do in these assays?
D1 mod: -0.37; S1P3 ag: 1; M1 antagonist: 0.024; TNAP act mid DEA: 1; M1 ag: -0.48; S1P1 ag-PAM: 17

How did COc1ccc(C(=O)/C=C(\N)C(F)(F)F)c(O)c1 do in these assays?
S1P3 ag: -1; M1 antagonist: -0.38; TNAP act mid DEA: 0.8; M1 ag: -1.2; S1P1 ag-PAM: -11

Results for COc1ccc(Nc2nc(N3CCCC3)nc3ccccc23)c(OC)c1 ?
D1 mod: -3.1; S1P3 ag: 0; M1 antagonist: -8.1*; TNAP act mid DEA: 0.9; M1 ag: -0.69; S1P1 ag-PAM: -82; M1 antag confirm: 342*; mGluR4 antag: 188
